B1: NELF-E aptamer (parent)
chain: CCCAACGACUGCCGAGCGAGAUUACGCUUGAGCGCCCCACUGAGGAUGCCCACGGGCGAUUGGGGCACGG

Experimental findings from the RNAGym collection of RNA variant scans (doi:10.1038/nmeth.2970) are described below.

In this data set the parent is B1. Nature of the data set: HiTS-RAP. The following applies: with NELF-E (Drosophila). The essentials:
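Aptamer DNA templates carrying a T7 promoter and ter site were sequenced on an Illumina GAIIx flowcell, then transcribed in situ by T7 RNA polymerase and halted by GST-Tus (30 minutes, 37°C). Clusters were imaged after 30-minute room-temperature equilibration with NELF-E-mOrange at 0.064 to 1000 nM in HEPES binding buffer, and only the first binding curve was used. Intensities were normalised to sequencing intensity and averaged per sequence. Kd came from weighted Hill fits, keeping fits with variance below 1,000,000.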
In general, Kd refers to the free concentration of one partner at which half of the binding sites on the other are occupied at equilibrium, for simple one-to-one binding. With CCCAACGACUACCGAGCGAGAUGACGCUUGAGCGCCCCACUGAGGAUGCCCACGGGCGAUUGGGGCACGG [G11A U23G], the Kd was 5.54 nM.

CCCAACGACGGCCGAGCGAGAUUACGCUAGAGCGCCCCACUGAGGAUGCCCACGGGCGAUUGGGGCACGG [U10G U29A]: the equilibrium dissociation constant (Kd) stood at 4.58 nM.

Consider CCCAACGACGGCCGAGCGAGAUUACGCUCGAGCGCCCCACUGAGGAUGCCCACGGGCGAUUGGGGCACGG [U10G U29C], for which the Kd was 4.67 nM.

Regarding CCCAACGACGGCCGAGCGAGAUUACGCUGGAGCGCCCCACUGAGGAUGCCCACGGGCGAUUGGGGCACGG [U10G U29G], the Kd came to 5.05 nM.

Regarding CCCAACGACGGCCGAGCGAGAAUACGCUUGAGCGCCCCACUGAGGAUGCCCACGGGCGAUUGGGGCACGG [U10G U22A], the Kd worked out at 5.58 nM.

In the case of CCCAACGACGGCCGAGCGAGACUACGCUUGAGCGCCCCACUGAGGAUGCCCACGGGCGAUUGGGGCACGG [U10G U22C], the Kd was 4.95 nM.

Take CCCAACGACGGCCGAGCGAGAGUACGCUUGAGCGCCCCACUGAGGAUGCCCACGGGCGAUUGGGGCACGG [U10G U22G]: the Kd is 4.87 nM.

For CCCAACGACGGCCGAGCGAGAUUACGCUUGAGCGCCCCACUGAGGAUGCCCACGGGCGAUUGGAGCACGG [U10G G64A], the Kd worked out at 7.4 nM.

Turning to CCCAACGACGGCCGAGCGAGAUUACGCUUGAGCGCCCCACUGAGGAUGCCCACGGGCGAUUGGCGCACGG [U10G G64C], the Kd was 6.95 nM.

Turning to CCCAACGACGGCCGAGCGAGAUUACGCUUGAGCGCCCCACUGAGGAUGCCCACGGGCGAUUGGUGCACGG [U10G G64U], the equilibrium dissociation constant (Kd) was 7.3 nM.

Consider CCCAACGACUACCGAGCGAGAUUACGCUUGAGCGCCCCUCUGAGGAUGCCCACGGGCGAUUGGGGCACGG [G11A A39U], for which the Kd was found to be 24.2 nM.

Consider CCCAACGACGGCCGAGCGAGAUUACGCUUGAGCGCCCCACUGAGGAUGCCCACGGGCGAUUGCGGCACGG [U10G G63C], for which the dissociation constant Kd came out at 43 nM.

For the variant CCCAACGACGGCCGAGCGAGAUUACGCUUGAGCGCCCCACUGAGGAUGCCCACGGGCGAUUGUGGCACGG [U10G G63U], the Kd turned out to be 10.9 nM.

For CCCAACGACGGCCGAGCGAGAUUACGCUUGAGCGCCCCACUGAGGAUGCCCACGGGCGAUUGAGGCACGG [U10G G63A], the Kd is 16.5 nM.

Turning to CCCAACGACUACCGAGCGGGAUUACGCUUGAGCGCCCCACUGAGGAUGCCCACGGGCGAUUGGGGCACGG [G11A A19G], the equilibrium dissociation constant (Kd) was found to be 6.92 nM.

For CCCAACGACUACCGAGCAAGAUUACGCUUGAGCGCCCCACUGAGGAUGCCCACGGGCGAUUGGGGCACGG [G11A G18A], the Kd turned out to be 7.8 nM.

For CCCAACGACUACCGAGCGAGAUUACGCUUGAGCGCCCCACUGAGGAUGCCCACGGGCGAUUGGGGCUCGG [G11A A67U], the equilibrium dissociation constant (Kd) stood at 6.87 nM.

Consider CCCAACGACUACCGAGCGAGAUUACGCCUGAGCGCCCCACUGAGGAUGCCCACGGGCGAUUGGGGCACGG [G11A U28C], for which the equilibrium dissociation constant (Kd) came to 9.79 nM.

On to CCCAACGACUUCCGAGCGAGUUUACGCUUGAGCGCCCCACUGAGGAUGCCCACGGGCGAUUGGGGCACGG [G11U A21U], for which the dissociation constant (Kd) turned out to be 5.9 nM.

Regarding CCCAACGACUUCCGAGCGAGGUUACGCUUGAGCGCCCCACUGAGGAUGCCCACGGGCGAUUGGGGCACGG [G11U A21G], the dissociation constant (Kd) stood at 7.69 nM.

In the case of CCCAACGACGGCCGAGCGAGAUUACGCUUGAGCGCCCCACUGAGGAUGCCCACGUGCGAUUGGGGCACGG [U10G G55U], the equilibrium dissociation constant (Kd) turned out to be 6.13 nM.

For CCCAACGACGGCCGAGCGAGAUUACGCUUGAGCGCCCCACUGAGGAUGCCCACGAGCGAUUGGGGCACGG [U10G G55A], the equilibrium dissociation constant (Kd) worked out at 8.64 nM.

As for CCCAACGACGGCCGAGCGAGAUUACGCUUGAGCGCCCCACUGAGGAUGCCCACGCGCGAUUGGGGCACGG [U10G G55C], the equilibrium dissociation constant (Kd) is 7.54 nM.

With CCCAACGACUACCGAGCGAUAUUACGCUUGAGCGCCCCACUGAGGAUGCCCACGGGCGAUUGGGGCACGG [G11A G20U], the Kd turned out to be 8.59 nM.

CCCAACGACUUCCGAGCGUGAUUACGCUUGAGCGCCCCACUGAGGAUGCCCACGGGCGAUUGGGGCACGG [G11U A19U]: the dissociation constant (Kd) came out at 7.3 nM.

As to CCCAACGACUUCCGAGCGGGAUUACGCUUGAGCGCCCCACUGAGGAUGCCCACGGGCGAUUGGGGCACGG [G11U A19G], the equilibrium dissociation constant (Kd) was determined as 6.05 nM.

Consider CCCAACGACUUCCGGGCGAGAUUACGCUUGAGCGCCCCACUGAGGAUGCCCACGGGCGAUUGGGGCACGG [G11U A15G], for which the dissociation constant (Kd) came out at 6.22 nM.

On to CCCAACGACUUCCGUGCGAGAUUACGCUUGAGCGCCCCACUGAGGAUGCCCACGGGCGAUUGGGGCACGG [G11U A15U], for which the equilibrium dissociation constant (Kd) was determined as 7.47 nM.

CCCAACGACGGCCGAGCGAGAUGACGCUUGAGCGCCCCACUGAGGAUGCCCACGGGCGAUUGGGGCACGG [U10G U23G]: the dissociation constant Kd was 5.1 nM.

On to CCCAACGACGGCCGAGCGAGAUAACGCUUGAGCGCCCCACUGAGGAUGCCCACGGGCGAUUGGGGCACGG [U10G U23A], for which the Kd was 5.14 nM.

For the variant CCCAACGACGGCCGAGCGAGAUCACGCUUGAGCGCCCCACUGAGGAUGCCCACGGGCGAUUGGGGCACGG [U10G U23C], the Kd came to 4.23 nM.

Turning to CCCAACGACGGCCGAGCGAGAUUACGCUUGAGCGCCCCACUGAGGAUGCCCACGGCCGAUUGGGGCACGG [U10G G56C], the equilibrium dissociation constant (Kd) stood at 27.1 nM.

For CCCAACGACGGCCGAGCGAGAUUACGCUUGAGCGCCCCACUGAGGAUGCCCACGGACGAUUGGGGCACGG [U10G G56A], the equilibrium dissociation constant (Kd) was found to be 9.45 nM.

CCCAACGACGGCCGAGCGAGAUUACGCUUGAGCGCCCCACUGAGGAUGCCCACGGUCGAUUGGGGCACGG [U10G G56U]: the Kd was found to be 5.31 nM.

As to CCCAACGACGGCCGAGCGAGAUUACGCCUGAGCGCCCCACUGAGGAUGCCCACGGGCGAUUGGGGCACGG [U10G U28C], the dissociation constant Kd turned out to be 8.85 nM.

Turning to CCCAACGACGGCCGAGCGAGAUUACGCAUGAGCGCCCCACUGAGGAUGCCCACGGGCGAUUGGGGCACGG [U10G U28A], the equilibrium dissociation constant (Kd) stood at 4.53 nM.

As to CCCAACGACGGCCGAGCGAGAUUACGCGUGAGCGCCCCACUGAGGAUGCCCACGGGCGAUUGGGGCACGG [U10G U28G], the Kd came to 6.52 nM.

CCCAACGACUACCGAGCGAGAUUGCGCUUGAGCGCCCCACUGAGGAUGCCCACGGGCGAUUGGGGCACGG [G11A A24G]: the Kd was determined as 5.78 nM.
